According to ChEMBL document CHEMBL1132435 (J Med Chem, 1999):
Where a SMILES comes first, the peptide text is derived from it. [ ]: non-standard residue; d: D form. The star is where a group is joined. X1 = COc1ccc(C[C@@H](CN[C@@H](CCCNC(=N)N)C(=O)O)N*)cc1; Hyp = O=C(O)[C@@H]1C[C@@H](O)CN1; 2Thi = N[C@@H](Cc1cccs1)C(=O)O

Columns and labels:
B1 bradykinin receptor = molecular target: T1, B1 bradykinin receptor (Homo sapiens, UniProt P46663); assay: Binding affinity against human cloned Bradykinin receptor B1 expressed in HEK 293 cells using [3H]des-Arg10-[Leu9]-kallidin as radioligand
T1 sequence (P46663 whole entry): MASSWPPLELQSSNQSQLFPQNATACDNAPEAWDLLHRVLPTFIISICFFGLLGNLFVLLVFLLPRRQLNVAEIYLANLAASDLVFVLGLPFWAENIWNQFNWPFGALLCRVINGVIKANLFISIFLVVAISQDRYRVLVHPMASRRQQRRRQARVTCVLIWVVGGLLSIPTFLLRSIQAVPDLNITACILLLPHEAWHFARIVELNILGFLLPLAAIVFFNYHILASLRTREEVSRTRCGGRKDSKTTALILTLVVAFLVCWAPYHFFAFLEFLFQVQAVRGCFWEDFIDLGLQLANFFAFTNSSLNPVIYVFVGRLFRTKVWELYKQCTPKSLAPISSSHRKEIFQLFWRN

B2 bradykinin receptor [1] = molecular target: T2, B2 bradykinin receptor (Homo sapiens, UniProt P30411); assay: Binding affinity against human cloned Bradykinin receptor B2 expressed in CHO cells using [3H]-bradykinin as radioligand; assay type: cell-based
T2 sequence (P30411 whole entry): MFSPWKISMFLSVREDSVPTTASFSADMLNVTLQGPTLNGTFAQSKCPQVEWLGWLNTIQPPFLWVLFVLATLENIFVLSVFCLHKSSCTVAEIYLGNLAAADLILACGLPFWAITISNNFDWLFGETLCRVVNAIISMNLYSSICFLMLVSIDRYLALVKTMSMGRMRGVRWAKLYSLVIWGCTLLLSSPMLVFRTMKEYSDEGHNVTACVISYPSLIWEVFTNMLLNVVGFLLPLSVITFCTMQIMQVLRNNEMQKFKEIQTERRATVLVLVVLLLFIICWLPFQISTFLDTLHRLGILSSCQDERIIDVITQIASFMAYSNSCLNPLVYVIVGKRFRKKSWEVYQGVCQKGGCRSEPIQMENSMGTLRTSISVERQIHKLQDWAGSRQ
In short: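 Membranes of stably transfected CHO cells (human or rat B2 receptor), prepared in 20 mM TES pH 6.8 with 1 mM 1,10-phenanthroline, 140 µg/mL bacitracin and 0.1% BSA, spun at 40 000g. Filtration on PEI-soaked GF/B filters.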

B2 bradykinin receptor [2] = molecular target: T3, B2 bradykinin receptor (Rattus norvegicus, UniProt P25023); assay: Binding affinity against rat bradykinin B2 receptors expressed in CHO cells using [3H]bradykinin as radioligand; assay type: cell-based
T3 sequence (P25023 whole entry): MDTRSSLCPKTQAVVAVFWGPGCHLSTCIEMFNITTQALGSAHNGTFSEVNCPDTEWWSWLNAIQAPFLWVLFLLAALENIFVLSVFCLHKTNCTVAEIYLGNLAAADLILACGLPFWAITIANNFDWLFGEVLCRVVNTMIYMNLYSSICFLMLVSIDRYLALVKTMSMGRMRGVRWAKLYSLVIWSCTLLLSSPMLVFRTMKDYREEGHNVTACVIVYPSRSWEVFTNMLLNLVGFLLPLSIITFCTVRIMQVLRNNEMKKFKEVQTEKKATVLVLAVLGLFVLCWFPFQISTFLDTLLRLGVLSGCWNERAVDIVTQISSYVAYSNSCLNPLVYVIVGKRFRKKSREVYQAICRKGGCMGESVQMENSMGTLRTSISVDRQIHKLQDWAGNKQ
In short: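 Membranes of stably transfected CHO cells (human or rat B2 receptor), prepared in 20 mM TES pH 6.8 with 1 mM 1,10-phenanthroline, 140 µg/mL bacitracin and 0.1% BSA, spun at 40 000g. […] Filtration on PEI-soaked GF/B filters. Ki, means ± SEM (n = 3 or 4).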

Rattus norvegicus [3] = species: Rattus norvegicus; assay: (§1) Agonistic activity on rat uterus(RUT) in presence of inhibitors; assay type: functional
In short: (§2)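 Uterus from female Sprague–Dawley rats (250-300 g) pretreated with diethylstilbestrol 0.1 mg/kg s.c. 18 h before CO2 kill. Tissue placed in Jalon solution (mM: NaCl 154, KCl 5.6, NaHCO3 1.7, MgCl2 1.4, glucose 5.5, CaCl2 0.3). One cumulative concentration-response curve per segment, run with or without protease inhibitors. Maximum per segment taken with angiotensin II (3 μM). Means ± SEM, n = 5; pD2.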

Homo sapiens [4] = species: Homo sapiens; assay: (§3) Agonistic activity on human umbilical vein(HUV) in presence of inhibitors; assay type: functional
In short: (§4)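 Human umbilical vein segments; cumulative concentration-response to agonist measured as contraction, run with or without protease inhibitors. Maximal contraction of each segment obtained after washout with U46619 (1 μM).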

Rattus norvegicus [5] = species: Rattus norvegicus; assay: Agonistic activity on rat uterus(RUT) in absence of inhibitors; assay type: functional
In short: as §2

Homo sapiens [6] = species: Homo sapiens; assay: Agonistic activity on human umbilical vein(HUV) in absence of inhibitors; assay type: functional
In short: as §4

Rattus norvegicus [7] = species: Rattus norvegicus; assay: as §1; assay type: functional, organism-based; conditions: read-out: pA2 (converted)
In short: as §2

Homo sapiens [8] = species: Homo sapiens; assay: as §3; assay type: functional, organism-based; conditions: read-out: pA2 (converted)
In short: as §4

B2 bradykinin receptor [9] = molecular target: T3, B2 bradykinin receptor; assay: Binding affinity against rat Bradykinin receptor B2 expressed in CHO cells using [3H]-bradykinin as radioligand; assay type: cell-based
In short: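 Competition binding on membranes from stably transfected CHO cells. Cells were scraped into 20 mM TES pH 6.8 with 1 mM 1,10-phenanthroline, 140 µg/mL bacitracine and 0.1% BSA, and membranes were pelleted at 40 000g for 15 min. […] Bound label was collected by filtration on PEI-presoaked GF/B filters and counted by scintillation. n = 3 or 4.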

| Compound | Ki (B1 bradykinin receptor) | Ki (B2 bradykinin receptor [1]) | pD2 (Homo sapiens [4]) | pD2 (Homo sapiens [6]) | also measured |
| --- | --- | --- | --- | --- | --- |
| NC(N)=NCCC[C@@H](N)C(=O)N[C@@H](CCCN=C(N)N)C(=O)N1CCC[C@H]1C(=O)N1CC(O)C[C@H]1C(=O)NCC(=O)N[C@@H](Cc1cccs1)C(=O)N[C@@H](CO)C(=O)N[C@@H]1CSc2ccccc2N(CC(=O)N[C@@H](CCCN=C(N)N)C(=O)O)C1=O (stereo partly specified) | > 10000 nM | 0.7 nM | 6.8 | 6.7 | Ki (B2 bradykinin receptor [2]): 6 nM; pD2 (Rattus norvegicus [3]): 7.5; pD2 (Rattus norvegicus [5]): 7.2 |
| NC(N)=NCCC[C@@H](N)C(=O)N[C@@H](CCCN=C(N)N)C(=O)N1CCC[C@H]1C(=O)N1C[C@H](O)C[C@H]1C(=O)NCC(=O)N[C@@H](Cc1cccs1)C(=O)N[C@@H](CO)C(=O)N1Cc2ccccc2C[C@@H]1C(=O)N1[C@H](C(=O)N[C@@H](CCCN=C(N)N)C(=O)O)C[C@@H]2CCCC[C@@H]21 [ICATIBANT] |  |  |  |  | Ki (B2 bradykinin receptor [2]): 0.077 nM; Kb (Rattus norvegicus [7]): 1.15 nM; Kb (Homo sapiens [8]): 6.61 nM |
| H-RPPGFSPFR-OH [BRADYKININ] [listing 1 of 2 here] |  |  | 7.9 | 7.4 | pD2 (Rattus norvegicus [3]): 8.3; pD2 (Rattus norvegicus [5]): 7.33 |
| H-RPPGFSPFR-OH [BRADYKININ] [listing 2 of 2 here] |  |  |  |  | Ki (B2 bradykinin receptor [9]): 0.46 nM |

Now from value to compound, other results behind:

| Ki (B1 bradykinin receptor) | Ki (B2 bradykinin receptor [1]) | Compound | pD2 (Homo sapiens [4]) | pD2 (Homo sapiens [6]) | also measured |
| --- | --- | --- | --- | --- | --- |
| > 10000 nM | 162 nM | N=C(N)NCCC[C@@H](N)C(=O)N[C@@H](CCCNC(=N)N)C(=O)N1CCC[C@H]1C(=O)N1CC(O)C[C@H]1C(=O)NCC(=O)N[C@@H](Cc1cccs1)C(=O)N[C@@H](CO)C(=O)N[C@H]1CSc2ccccc2N(CC(=O)N[C@@H](CCCNC(=N)N)C(=O)O)C1=O (stereo partly specified) |  |  |  |
| > 10000 nM |  | N=C(N)NCCC[C@H](NC(=O)CN1C(=O)[C@H](NC(=O)[C@H](CO)NC(=O)[C@H](Cc2ccccc2)NC(=O)CNC(=O)[C@@H]2CCCN2C(=O)[C@@H]2CCCN2C(=O)[C@@H](N)CCCNC(=N)N)CSc2ccccc21)C(=O)O |  |  |  |
|  | 19 nM | COc1ccc(C[C@@H](CN[C@@H](CCCNC(=N)N)C(=O)O)NC(=O)[C@@H]2CCCN2C(=O)[C@H](CO)NC(=O)[C@H](Cc2cccs2)NC(=O)CNC(=O)[C@@H]2C[C@@H](O)CN2C(=O)[C@@H]2CCCN2C(=O)[C@@H](N)CCCNC(=N)N)cc1 [LABRADIMIL] (H-RP[Hyp]G[2Thi]SP-X1) | 7.1 | 6.9 |  |
